# Calls of active or inactive are those of the source. No cut-off for these calls is given here.
# What was measured:
# [1] = target: T1, Sodium-dependent serotonin transporter (Homo sapiens, UniProt P31645); experiment: Displacement of [3H]-citalopram from human SERT expressed in HEK293 cell membranes after 60 mins by liquid scintillation counting
# Method in brief: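 Membranes from cells expressing human serotonin transporter; [3H]citalopram radioligand. Ki from IC50 via Cheng–Prusoff (radioligand concentration and Kd). Ki values are means of two or three independent experiments.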
# [2] = target: CYP2D6 (Homo sapiens, UniProt P10635); experiment: Drug metabolism in human liver microsomes assessed as CYP2D6-medited compound metabolism at 1 uM after 15 to 30 mins by LC-MS/MS analysis; assay type: ADME; settings: read-out: Drug metabolism
# CYP2D6, sequence (P10635 whole entry): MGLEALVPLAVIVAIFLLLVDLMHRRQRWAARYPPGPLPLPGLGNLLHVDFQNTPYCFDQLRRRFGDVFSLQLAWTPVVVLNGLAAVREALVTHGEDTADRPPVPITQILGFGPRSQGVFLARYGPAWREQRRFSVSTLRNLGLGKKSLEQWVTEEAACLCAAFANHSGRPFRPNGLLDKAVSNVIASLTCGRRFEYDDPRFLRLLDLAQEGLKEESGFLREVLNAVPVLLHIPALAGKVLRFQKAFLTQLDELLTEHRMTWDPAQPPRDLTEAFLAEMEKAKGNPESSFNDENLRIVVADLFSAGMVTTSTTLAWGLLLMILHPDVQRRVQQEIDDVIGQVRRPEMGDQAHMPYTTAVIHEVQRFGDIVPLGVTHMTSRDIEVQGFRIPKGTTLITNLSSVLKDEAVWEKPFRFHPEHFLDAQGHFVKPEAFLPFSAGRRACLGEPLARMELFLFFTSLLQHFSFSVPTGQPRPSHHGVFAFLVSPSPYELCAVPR
# Method in brief: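 Human liver microsomes (1 mg/mL) with 1 µM test substance and 3 mM NADPH (final) in 50 mM potassium phosphate, pH 7.4, at 37 °C; stopped after 15–30 min with 3 volumes methanol. Metabolic rate taken from slope, with and without 4 µM quinidine (final). The quinidine-resistant fraction was assigned to other enzymes; CYP2D6 contribution = total minus that fraction.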
# [3] = system: Rattus norvegicus; experiment: Increase in serotonin levels in Crlj:WI rat frontal cortex assessed as at 10 mg/kg, po administered as single dose at 3 hrs post perfusion by microdialysis relative to baseline control; assay type: functional, organism-based
# Method in brief: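 Frontal cortex microdialysis in rats. Dialysate (10 µL per 5-min collection, at 20-min intervals) was injected automatically into HPLC for 5-HT. Oral dosing followed at least 3 h of perfusion, once baseline was stable, and sampling continued 3 h after dosing.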
# [4] = target: T1, Sodium-dependent serotonin transporter; experiment: Inhibition of human SERT expressed in CHO cells assessed as reduction in [3H]5-HT uptake preincubated for 10 mins followed by [3H]5-HT addition measured after 20 mins by liquid scintillation counting; assay type: cell-based
# Method in brief: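 CHO cells stably expressing human serotonin transporter; compound or DMSO in reaction buffer pre-incubated with cells at 37 °C for 10 min, then [3H]5-HT plus compound added and incubated 37 °C for 20 min. Cells rinsed twice, lysed, radioactivity counted. IC50 values are means of at least three independent experiments.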
# T1 sequence (P31645 whole entry): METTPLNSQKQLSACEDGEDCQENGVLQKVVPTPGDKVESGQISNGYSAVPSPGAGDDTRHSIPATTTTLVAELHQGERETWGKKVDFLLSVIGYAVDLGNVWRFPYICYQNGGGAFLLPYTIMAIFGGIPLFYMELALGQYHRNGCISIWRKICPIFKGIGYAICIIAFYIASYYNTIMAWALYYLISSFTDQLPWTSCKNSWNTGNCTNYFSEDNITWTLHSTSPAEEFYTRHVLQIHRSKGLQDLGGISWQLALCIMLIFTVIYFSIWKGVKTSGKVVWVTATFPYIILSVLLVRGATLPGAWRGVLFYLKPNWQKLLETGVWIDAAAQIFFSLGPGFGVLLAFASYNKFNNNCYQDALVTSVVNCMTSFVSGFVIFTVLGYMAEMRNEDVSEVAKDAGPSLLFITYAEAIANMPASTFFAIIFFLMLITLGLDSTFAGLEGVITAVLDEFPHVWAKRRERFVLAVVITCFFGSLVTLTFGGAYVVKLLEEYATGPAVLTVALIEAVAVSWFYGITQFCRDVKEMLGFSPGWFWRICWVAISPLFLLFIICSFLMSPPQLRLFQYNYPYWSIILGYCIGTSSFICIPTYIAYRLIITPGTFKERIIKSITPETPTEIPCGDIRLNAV
SMILES,Ki [1],metabolised at 1 µM [2],IC50 [4],Activity [3]
COCCOc1cc(CC2CCN(CCc3ccc4c(c3)C(=O)CCO4)CC2)ccc1C(C)C,246 nM,,,
CCc1ccc(CC2CCN(CCc3ccc4c(c3)C(=O)CCO4)CC2)cc1OCCOC,9.85 nM,18.4%,,
COCCOc1cc(CC2CCN(CCc3ccc4c(c3)C(=O)CCC4)CC2)ccc1Br,0.67 nM,11.8%,,
COCCOc1cc(Br)cc(CC2CCN(CCc3ccc4c(c3)C(=O)CCO4)CC2)c1,5.32 nM,14%,,
COCCOc1cc(CC2CCN(CCc3ccc4c(c3)C(=O)CCCO4)CC2)ccc1Br,1.17 nM,4.2%,,
COCCOc1cc(CC2CCN(CCc3ccc4c(c3)S(=O)(=O)CCO4)CC2)ccc1Br,2.59 nM,55.8%,,
COCCOc1cc(CC2CCN(CCc3ccc4c(c3)C(=O)CCO4)CC2)ccc1F,111 nM,,,
COCCOc1cc(Br)cc(CC2CCN(CCc3cc4c(cc3Cl)OCCO4)CC2)c1,14.1 nM,64.4%,,
COCCOc1cc(CC2CCN(CCc3ccc4c(c3)C(=O)CCO4)CC2)ccc1C,5.25 nM,48.5%,45.3 nM,
COCCOc1cc(CC2CCN(CCc3ccc4c(c3)C(=O)CCO4)CC2)ccc1Cl,3.37 nM,53.5%,16.4 nM,
COCCOc1ccc(Br)c(CC2CCN(CCc3cc4c(cc3Cl)OCCO4)CC2)c1,,86%,,

# More lines, main results first:
Ki [1],metabolised at 1 µM [2],IC50 [4],SMILES,Activity [3]
1.74 nM,0%,,COCCOc1cc(CC2CCN(CCc3ccc4c(c3)CCCO4)CC2)ccc1Br,
18.5 nM,49.4%,,COCCOc1cc(Br)cc(CC2CCN(CCc3ccc4c(c3)OCCO4)CC2)c1,
1.41 nM,3.6%,,COCCOc1cc(CC2CCN(CCc3ccc4c(c3)OCCC4=O)CC2)ccc1Br,
5.47 nM,75.6%,,COCCOc1cc(CC2CCN(CCc3cc4c(cc3Cl)OCCO4)CC2)ccc1Br,
2.39 nM,55.6%,,COCCOc1cc(CC2CCN(CCc3ccc4c(c3)OCCO4)CC2)ccc1Br,
0.41 nM,,,COCCOc1cc(CC2CCN(CCc3ccc4c(c3)C(=O)CCO4)CC2)ccc1I,
74.6 nM,,,COCCOc1cccc(CC2CCN(CCc3cc4c(cc3Cl)OCCO4)CC2)c1Br,
,0%,,COCCOc1cc(CC2CCN(CCc3ccc4c(c3)C(=O)CCO4)CC2)ccc1Br,Active
202 nM,,,COCCOc1cccc(CC2CCN(CCc3ccc4c(c3)C(=O)CCO4)CC2)c1,
5.4 nM,6.8%,,COCCOc1cc(CC2CCN(CCc3ccc4c(c3)OCCC4)CC2)ccc1Br,
8.44 nM,36.4%,,COCCOc1cc(CC2CCN(CCc3ccc4c(c3)C(O)CCO4)CC2)ccc1Br (stereo not given),

# Source: ChEMBL document CHEMBL4219078, “Discovery of DSP-1053, a novel benzylpiperidine derivative with potent serotonin transporter inhibitory activity and partial 5-HT1A receptor agonistic activity” (Bioorg Med Chem, 2018)
